Data as given in paper PMC5856478 (Biochemistry, 2018).
“Also recorded” adds a separate entry of the source. No end group written: not given here.

Experiments:
[1] = test system: Trx1-Ask1 interaction; assay: Co-immunoprecipitation of Ask1 and Trx1 in cells; type: cell-based; conditions: MDA-MB-231 cells, 6 h; co-IP
[2] = test system: Ask1; assay: Ask1 phosphorylation, Western blotting; type: cell-based; conditions: MDA-MB-231 cells, 6 h
Method in brief: (§1)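 MDA-MB-231 cells in 6 cm dishes were exposed to the test peptide, a TAT-only peptide, a scrambled-order (reverse) TAT peptide or a reference Trx1 inhibitor at 37 °C for 6 h. Cells were then lysed in TBST with 0.1% Triton X-100, 50 mM NaF and EDTA-free protease inhibitors. Equal protein was run on SDS-PAGE and blotted to PVDF. Primary antibodies (p-Ask1 Thr845, p-JNK Thr183/Tyr185, p-p38 Thr180/Tyr182, p-AMPK Thr172, GRP78, plus total proteins) were applied overnight at 4 °C, followed by HRP secondary and chemiluminescence. Data come from two or three independent experiments.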

[3] = test system: JNK; assay: JNK phosphorylation, Western blotting; type: cell-based; conditions: MDA-MB-231 cells, 100 μM, 6 h
Method in brief: as §1

[4] = test system: p53; assay: p53 stabilization, Western blotting; type: cell-based; conditions: 100 μM, 6 h
[5] = test system: p38; assay: p38 phosphorylation, Western blotting; type: cell-based; conditions: MDA-MB-231 cells, 100 μM, 6 h
Method in brief: as §1

[6] = test system: GRP78; assay: GRP78 induction; type: cell-based; conditions: MDA-MB-231 cells, 100 μM, 6 h
Method in brief: as §1

[7] = test system: AMPK; assay: AMPK phosphorylation, Western blotting; type: cell-based; conditions: MDA-MB-231 cells, 100 μM, 6 h
Method in brief: as §1

[8] = test system: MDA-MB-231 cells; assay: Cell viability, Trypan blue assay; type: cell-based; conditions: 48 h, 37 °C, n= 2 independent experiments
Method in brief: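 Viability was scored by Trypan blue exclusion. MDA-MB-231 cells in 6-well plates were treated with the TAT-fused test peptide, a reverse-sequence TAT control or a reference Trx1 inhibitor for 48 h at 37 °C. Cells were washed with PBS, trypsinised and resuspended in medium. They were mixed with 0.4% trypan blue and counted on an automated cell counter. Results are mean ± SD of 2 independent experiments.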

[9] = ref [45], [46]; cited from earlier work
[10] = test system: Trx1; conditions: ref [44]; cited from earlier work
[11] = test system: human Grx1; conditions: ref [53]; cited from earlier work
[12] = biological target: T1, Trx1 (Homo sapiens, UniProt P10599); assay: Phage display selection; type: binding; conditions: trial 3; bait Trx1; elution with 1GP3; three rounds of bio-panning; DTT 1 mM
T1 sequence (P10599 1-105): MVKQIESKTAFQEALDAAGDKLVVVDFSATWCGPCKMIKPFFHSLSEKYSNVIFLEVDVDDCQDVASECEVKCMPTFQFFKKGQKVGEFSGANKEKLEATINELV

[13] = biological target: T2, Grx1 (Homo sapiens, UniProt P35754); assay: Grx1 de-glutathionylation enzyme assay; type: biochemical
T2 sequence (P35754 1-106): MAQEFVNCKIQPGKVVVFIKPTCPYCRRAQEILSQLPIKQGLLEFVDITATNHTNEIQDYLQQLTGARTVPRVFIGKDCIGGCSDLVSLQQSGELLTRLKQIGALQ
Method in brief: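 Coupled assay: Grx1 (40 ng) reduces Cys-SSG (100 μM), and glutathione reductase recycles the resulting GSSG while oxidising NADPH. Buffer was 0.1 M phosphate pH 7.4 with 1 mM EDTA, BSA, 0.2 mM NADPH, yeast GR (4 units) and 0.25 mM GSH. Grx1 was incubated with peptide at 10–200 μM. NADPH loss was followed at 340 nm. Initial rates were converted to percent inhibition, and values are mean ± SD, n=3 independent experiments.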

[14] = not told
[15] = biological target: T2, Grx1; assay: Phage display selection; type: binding; conditions: trial 2; bait Grx1; elution with 1GP3; three rounds of bio-panning; DTT 1 mM
[16] = biological target: T3, glutaredoxin 1 (Grx1), human, His-tagged, purified (human, UniProt P35754 1-106); assay: SPR
T3 sequence (looked up): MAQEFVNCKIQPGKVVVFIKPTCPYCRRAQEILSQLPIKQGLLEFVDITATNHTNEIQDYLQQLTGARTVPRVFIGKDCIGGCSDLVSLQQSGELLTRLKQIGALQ

[17] = biological target: T3, glutaredoxin 1 (Grx1), human, …; assay: BLI
[18] = biological target: T4, thioredoxin 1 (Trx1), human, His-tagged, purified (human, UniProt P10599 1-105); assay: BLI
T4 sequence (looked up): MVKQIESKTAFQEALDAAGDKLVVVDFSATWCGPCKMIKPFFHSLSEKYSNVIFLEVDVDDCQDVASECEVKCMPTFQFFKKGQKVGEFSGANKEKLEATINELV

[19] = biological target: T3, glutaredoxin 1 (Grx1), human, …; assay: pull-down
[20] = biological target: T4, thioredoxin 1 (Trx1), human, …; assay: pull-down

CCC(C)SSc1ncc[nH]1 (centres unmarked) [PX-12, sec-butyl 2-imidazoylyl disulfide]
Disruption of Trx1-Ask1 interaction in cells [1]: disrupted the Trx1-Ask1 interaction
Ask1 phosphorylation [2]: activated Ask1 by phosphorylation
JNK phosphorylation [3]: induced JNK phosphorylation
p53 stabilization ([4]; MCF7 cells (wild-type p53, high Trx1)): induced p53 stabilization
p53 stabilization ([4]; MDA-MB-231 cells (mutant p53 R280K)): strong stabilization of mutant p53
p38 phosphorylation [5]: without p38 phosphorylation
GRP78 induction [6]: induced expression of GRP78
AMPK phosphorylation [7]: phosphorylation of AMPK
Cell viability [8]: significantly decreased viability; also recorded: potent cytotoxicity
Anti-tumor activity in clinical evaluation [9]: low anti-tumor activity
Cys residues of Trx1 oxidized or modified [10]: catalytic C32 and redox-sensitive C73

N[C@@H](CCC(=O)N[C@@H](CS)C(=O)NCC(=O)O)C(=O)O [reduced glutathione]
Binding affinity with human Grx1 [11]: does not have significant binding affinity

AMYSRGT [2TP1]
# of colony [12]: 2

ANHTMQV [1GP3]
IC50 [13]: 46 µM

ETRWPNT [2GTP1]
IC50 [13]: 11 µM
Cell permeability [14]: poor cell permeability

GRYAIPL [2GP2]
# of colony [15]: 2

RFADPRL [2TP2]
# of colony [12]: 1

SHYNYKV [1GP2]
Inhibition of Grx1 de-glutathionylation ([13]; Cys-SSG 100 μM substrate, 0.1 M phosphate pH 7.4, peptide 10–200 μM): did not have any inhibitory activity

SLKTTMP [2TP3]
# of colony [12]: 1

SVGSFSM [2GP1]
# of colony [15]: 1

ANHTMQV (not fully specified (N-terminus); also: biotin, position not given here) [biotin-1GP3]
Kd [16]: 38 ± 2 µM

ETRWPNT (not fully specified (N-terminus); also: biotinylated, position not given here) [biotinylated 2GTP1 peptide (biotin-2GTP1)]
Kd [17]: 1.2 µM
Kd [18]: 2.5 µM

SHYNYKV (not fully specified (N-terminus); also: biotin, position not given here) [biotin-1GP2]
binding result [19]: binds

ETRWPNT [non-biotinylated 2GTP1]
binding result [20]: binds
